These results are taken from ChEMBL document CHEMBL1123087, “Synthesis and antimetastatic properties of stereoisomeric tricyclic bis(dioxopiperazines) in the Lewis lung carcinoma model” (1985).

Holding throughout (format): functional
Experiment [1] is filed under the species Mus musculus. Briefly: Autopsy data was evaluated as average body weight/g. Put shortly: (§1)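 BDF1 female mice (19–21 g); Lewis lung carcinoma, 10⁶ cells implanted im in the leg on day 0, and the tumor-bearing leg amputated on day 8. Dosing after amputation was 160 mg/kg ip from day 8, Q2Dx4, given as a saline suspension. Survival was tracked to day 40. Mice dying and those killed on day 40 were autopsied for body weight, lung weight and metastasis counts (<2 mm, >2 mm). Survival was reported as median survival time and %ILS, with ≥25% ILS counted as active.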

The species entered for experiment [2] is Mus musculus. Briefly: Autopsy data was evaluated as average number of metastasis in >2 mm. Put shortly:
as §1

Experiment [3] is filed under the species Mus musculus. Kind of experiment: Autopsy data was evaluated as average number of metastasis in <2 mm. Put shortly:
as §1

The species entered for experiment [4] is Mus musculus. Kind of experiment: Autopsy data was evaluated as average lung weight, mg. In a few lines:
as §1

In experiment [5] the test system is Mus musculus. Briefly: Effect on postoperative lewis lung carcinoma model, was evaluated as increase in life span on BDF1 female mice, administered intraperitoneally. In a few lines: as §1
Experiment [6] concerns Mus musculus. Kind of experiment: Effect on postoperative lewis lung carcinoma model, was evaluated as […] on BDF1 female mice, administered intraperitoneally. Details: unit not given beside the values. In a few lines:
as §1

Bounds are passed on as bounds.

On to `O=C1CN2C[C@@H]3C(=O)N(CN4CCOCC4)C(=O)CN3C[C@@H]2C(=O)N1CN1CCOCC1`, for which the Average body weight in the experiment listed under Mus musculus [1] is given as 19.2 g. Further, the “Average No. of metastasis” value stood at 6 in the experiment listed under Mus musculus [2] and 0 in the experiment filed under Mus musculus [3]. For the same compound, the Average lung weight in the experiment listed under Mus musculus [4] stood at 358 mg. Also, in the experiment on Mus musculus [5], the “Increase in life span” value is greater than 48%. In the experiment on Mus musculus [6], this compound had an MST greater than 40.
Take `O=C1CN2C[C@H]3C(=O)NC(=O)CN3C[C@@H]2C(=O)N1`: in the experiment filed under Mus musculus [1], the Average body weight was found to be 16.9 g. Also, the “Average No. of metastasis” value in the experiment listed under Mus musculus [2] was found to be 48; in the experiment filed under Mus musculus [3], 0. The compound also yielded an Average lung weight in the experiment filed under Mus musculus [4] of 853 mg. The “Increase in life span” value in the experiment with Mus musculus [5] stood at 4%. In the experiment on Mus musculus [6], this compound had an MST of 28.
In the experiment listed under Mus musculus [1], `O=C1CN2C[C@H]3C(=O)N(CN4CCOCC4)C(=O)CN3C[C@@H]2C(=O)N1CN1CCOCC1` showed an Average body weight of 18.9 g. Further, the figures for the “Average No. of metastasis” value in the experiment filed under Mus musculus [2] and in the experiment listed under Mus musculus [3] were 38 and 0, respectively. In the experiment listed under Mus musculus [4], this compound showed an Average lung weight of 700 mg. Besides, the “Increase in life span” value in the experiment on Mus musculus [5] was less than 0%. In addition, the MST in the experiment with Mus musculus [6] is 26.
`O=C1CN2C[C@@H]3C(=O)NC(=O)CN3C[C@@H]2C(=O)N1` displayed an Average body weight in the experiment filed under Mus musculus [1] of 19.3 g. For the same compound, the “Average No. of metastasis” value in the experiment filed under Mus musculus [2] is 22; in the experiment filed under Mus musculus [3], 0. In addition, the Average lung weight in the experiment filed under Mus musculus [4] is recorded as 640 mg. The “Increase in life span” value in the experiment with Mus musculus [5] was 4%. In the experiment with Mus musculus [6], this compound gave an MST of 28.
